Results reported in ChEMBL document CHEMBL4622841, “Structural modifications of indolinones bearing a pyrrole moiety and discovery of a multi-kinase inhibitor with potent antitumor activity” (Bioorg Med Chem, 2020).
Active and inactive are the calls of the source. The calls are words filed in the database; no cut-off is given here.

Tests used:
HepG2 [1] = assay: Induction of apoptosis in human HepG2 cells assessed as late apoptotic cells at 3 uM incubated for 72 hrs by Annexin-V-FITC/propidium iodide staining-based flow cytometric analysis (reference value: 2.89%); format: functional
HT-29 = assay: Inhibition of colony formation in human HT-29 cells at 1 uM measured after 14 days by crystal violet staining-based assay; format: functional, cell-based
In short: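 HT-29 cells exposed to compound for 14 days and colonies counted. Read-out is colony formation rate relative to vehicle, given as mean ± SEM. Significance versus the vehicle group was tested by unpaired two-tailed Student's t-test.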

MKN-74 [2] = assay: Induction of apoptosis in human MKN74 cells assessed as viable cells at 3 uM incubated for 72 hrs by Annexin-V-FITC/propidium iodide staining-based flow cytometric analysis (reference value: 76.84%); format: functional; conditions: MKN-74, 72 h, read-out: Activity
HepG2 [3] = assay: Induction of apoptosis in human HepG2 cells assessed as early apoptotic cells at 1 uM incubated for 72 hrs by Annexin-V-FITC/propidium iodide staining-based flow cytometric analysis (reference value: 1.08%); format: functional
MKN-74 [4] = assay: Inhibition of colony formation in human MKN74 cells at 1 uM measured after 14 days by crystal violet staining-based assay; format: functional; conditions: MKN-74, 336 h
[5] = molecular target: Proto-oncogene tyrosine-protein kinase Src (Homo sapiens, UniProt P12931); assay: Inhibition of SRC (unknown origin) using FAM-labeled peptide and ATP as substrate preincubated for 10 mins followed by substrate addition measured after 1 hr by mobility shift assay
MKN-74 [6] = assay: Induction of apoptosis in human MKN74 cells assessed as late apoptotic cells at 3 uM incubated for 72 hrs by Annexin-V-FITC/propidium iodide staining-based flow cytometric analysis (reference value: 12.42%); format: functional
MKN-74 [7] = assay: Induction of apoptosis in human MKN74 cells assessed as necrotic cells at 1 uM incubated for 72 hrs by Annexin-V-FITC/propidium iodide staining-based flow cytometric analysis (reference value: 6.29%); format: functional
[8] = molecular target: Cyclin-dependent kinase 4 (Homo sapiens, UniProt P11802); assay: Inhibition of CDK4 (unknown origin) using FAM-labeled peptide and ATP as substrate preincubated for 10 mins followed by substrate addition measured after 1 hr by mobility shift assay
MKN-74 [9] = assay: Induction of apoptosis in human MKN74 cells assessed as necrotic cells at 3 uM incubated for 72 hrs by Annexin-V-FITC/propidium iodide staining-based flow cytometric analysis (reference value: 6.29%); format: functional
HUVEC = assay: Induction of apoptosis in human HUVEC cells assessed as early apoptotic cells at 1 uM incubated for 48 hrs by Annexin-V-FITC/propidium iodide staining-based flow cytometric analysis (reference value: 3.63%); format: functional
[10] = molecular target: Serine/threonine-protein kinase B-raf (Homo sapiens, UniProt P15056); assay: Inhibition of B-Raf (unknown origin) using FAM-labeled peptide and ATP as substrate preincubated for 10 mins followed by substrate addition measured after 1 hr by mobility shift assay
Serine/threonine-protein kinase B-raf, sequence (P15056 whole entry): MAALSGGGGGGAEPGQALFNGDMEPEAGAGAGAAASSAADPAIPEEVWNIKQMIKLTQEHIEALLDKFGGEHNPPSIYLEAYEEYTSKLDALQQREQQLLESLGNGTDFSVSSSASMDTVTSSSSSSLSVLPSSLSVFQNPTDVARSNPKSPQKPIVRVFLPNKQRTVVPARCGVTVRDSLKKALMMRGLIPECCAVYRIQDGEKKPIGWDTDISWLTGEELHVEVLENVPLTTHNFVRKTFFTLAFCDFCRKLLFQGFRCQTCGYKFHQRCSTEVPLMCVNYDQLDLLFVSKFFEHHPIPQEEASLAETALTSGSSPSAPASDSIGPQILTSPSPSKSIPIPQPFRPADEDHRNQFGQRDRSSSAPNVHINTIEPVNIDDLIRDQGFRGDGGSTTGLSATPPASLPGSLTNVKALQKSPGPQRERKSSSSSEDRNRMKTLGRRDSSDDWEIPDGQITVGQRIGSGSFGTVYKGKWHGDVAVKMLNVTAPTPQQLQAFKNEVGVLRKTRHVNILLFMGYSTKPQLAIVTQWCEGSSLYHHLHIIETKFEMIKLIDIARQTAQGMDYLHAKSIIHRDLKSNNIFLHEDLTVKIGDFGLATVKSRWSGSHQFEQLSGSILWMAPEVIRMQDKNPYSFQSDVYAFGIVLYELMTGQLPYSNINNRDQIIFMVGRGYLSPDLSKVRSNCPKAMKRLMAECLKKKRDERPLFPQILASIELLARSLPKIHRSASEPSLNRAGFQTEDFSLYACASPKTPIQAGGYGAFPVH

Cyclin-dependent kinase 4, sequence (P11802 whole entry): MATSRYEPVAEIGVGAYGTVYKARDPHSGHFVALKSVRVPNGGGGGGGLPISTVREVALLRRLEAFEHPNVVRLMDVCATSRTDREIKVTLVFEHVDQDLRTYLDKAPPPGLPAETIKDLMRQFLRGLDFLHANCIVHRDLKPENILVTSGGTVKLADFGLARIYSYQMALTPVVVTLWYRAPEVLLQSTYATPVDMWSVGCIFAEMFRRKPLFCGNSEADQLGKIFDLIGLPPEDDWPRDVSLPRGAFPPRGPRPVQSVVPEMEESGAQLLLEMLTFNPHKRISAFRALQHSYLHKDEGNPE
Proto-oncogene tyrosine-protein kinase Src, sequence (P12931 2-536 limits assumed): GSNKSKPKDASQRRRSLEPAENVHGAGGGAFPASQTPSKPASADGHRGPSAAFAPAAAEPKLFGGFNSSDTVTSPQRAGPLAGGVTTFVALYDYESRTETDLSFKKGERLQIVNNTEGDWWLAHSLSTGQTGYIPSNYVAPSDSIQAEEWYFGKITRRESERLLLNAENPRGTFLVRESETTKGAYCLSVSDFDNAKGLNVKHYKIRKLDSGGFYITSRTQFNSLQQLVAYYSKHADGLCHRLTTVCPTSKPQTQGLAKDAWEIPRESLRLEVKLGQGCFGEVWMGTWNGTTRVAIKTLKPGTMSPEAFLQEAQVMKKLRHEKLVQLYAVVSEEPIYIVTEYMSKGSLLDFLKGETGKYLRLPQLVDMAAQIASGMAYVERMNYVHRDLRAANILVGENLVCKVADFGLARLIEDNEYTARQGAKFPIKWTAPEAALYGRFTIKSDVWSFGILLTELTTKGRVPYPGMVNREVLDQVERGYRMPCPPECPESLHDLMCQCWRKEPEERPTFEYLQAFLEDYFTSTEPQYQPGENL

With COC(=O)c1ccc2c(c1)NC(=O)/C2=C(\Nc1ccc(-n2c(C)ccc2CN2CCN(C)CC2)cc1)c1ccccc1 the Activity (HepG2 [1]) was 64.56%, the inhibition (HT-29) was “Active” and the viability at 3 µM (MKN-74 [2]) was 8.53%. It also gave an Activity (HepG2 [3]) of 17.61%, an inhibition at 1 µM (MKN-74 [4]) of 100% and an IC50 [5] of 178 nM. For the same compound, the Activity (MKN-74 [6]) was 79.51%, the Activity (MKN-74 [7]) was 4.52% and the IC50 [8] was greater than 1000 nM. For the same compound, the Activity (MKN-74 [9]) was 4.15%, the Activity (HUVEC) was 3.58% and the IC50 [10] was greater than 1000 nM.
